Activity calls are given as the source filed them.
Assays:
[1] = Cytotoxicity against human leukemia stem/progenitor cells assessed as viable CD34+ cells at 10 uM after 18 hrs by annexin-V labeling-based flow cytometry; assay type: functional, CD34+ cell
[2] = Cytotoxicity against human leukemia stem/progenitor cells assessed as viable CD34+ cells at 5 uM after 18 hrs by annexin-V labeling-based flow cytometry; assay type: functional, CD34+ cell
In short: (§1)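 Primary leukemia cells from AML patient blood were treated for 18 h in serum-free IMDM, then stained with CD34-APC and CD38-PECy7 for 30 min. After washing in cold PBS, cells were labelled with Annexin-V–FITC/PI for 15 min at room temperature and read by flow cytometry. Viability of total and CD34⁺ cells was normalized to untreated controls (mean, SD).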

[3] = Cytotoxicity against human leukemia stem/progenitor cells assessed as cell viability at 5 uM after 18 hrs by annexin-V labeling-based flow cytometry; assay type: functional; conditions: in the assay text read “leukemia cells” for “leukemia stem/progenitor cells”, read-out: Activity; in short: as §1
[4] = Cytotoxicity against human HL60/A cells after 18 hrs by annexin-V labeling-based flow cytometry; assay type: functional, cell-based
HL-60 = assay: Cytotoxicity against human HL60 cells after 18 hrs by annexin-V labeling-based flow cytometry; assay type: functional, cell-based; conditions: HL-60, 18 h
[5] = Cytotoxicity against human leukemia cells assessed as cell viability at 10 uM after 18 hrs by annexin-V labeling-based flow cytometry
[6] = Drug degradation at pH 7.4 assessed as release of PTL after 3 hrs; assay type: physicochemical; conditions: buffer, pH 7.4, 3 h
[7] = Cytotoxicity against human leukemia stem/progenitor cells assessed as viable CD34+CD38- cells at 10 uM after 18 hrs by annexin-V labeling-based flow cytometry relative to control; assay type: functional
[8] = Cytotoxicity against human leukemia stem/progenitor cells assessed as viable CD34+ cells at 10 uM after 18 hrs by annexin-V labeling-based flow cytometry relative to control; assay type: functional, CD34+ cell
Homo sapiens = assay: Antitumor activity against human leukemia stem/progenitor cells xenografted in NOD/SCID mouse assessed as reduction of CD45+CD33+ cells in spleen compound pretreated for 18 hrs before grafting process measured after 8 weeks; assay type: functional, tissue-based
In short: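 Fresh primary AML patient cells were exposed for 18 h to saline or compound. Equal numbers of surviving cells were then injected iv into NOD/SCID mice. After 8 weeks the mice were sacrificed, and the spleen CD33⁺CD45⁺ human cells were quantified by flow cytometry, with each animal analysed individually.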

[9] = Cytotoxicity against human CD34+ hematopioetic stem cells at 5 uM by immunostaining method; assay type: cell-based
In short: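 Mononuclear cells were Ficoll-isolated from umbilical cord blood of a normal donor, cryopreserved, then rested in serum-free IMDM for 1 h. Cells were treated for 18 h in IMDM, stained with CD34-APC for 30 min, and labelled with Annexin-V–FITC/PI for 15 min at room temperature. Read by flow cytometry, normalized to vehicle, done in triplicate.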

[10] = Reduction in colony forming units of leukemia stem/progenitor cells at 10 uM after 15 to 20 days; assay type: functional, Homo sapiens
In short: (§2)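 Mononuclear cells from AML patient […] were exposed to drug for 18 h in serum-free IMDM, then plated in triplicate in M3434 methylcellulose. Total colonies (CFC-Mix, CFC-GM, CFC-G, CFC-M, BFU-E) were scored by morphology after 15−20 days.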

[11] = Reduction in colony forming units of leukemia stem/progenitor cells at 5 uM after 15 to 20 days; assay type: functional, Homo sapiens; in short: as §2
[12] = Induction of apoptosis in CD34+ leukemia stem/progenitor cells assessed as viable cells at 10 uM using annexin V/propidium iodide by flow cytometry; assay type: functional; conditions: Homo sapiens; read-out: Activity
In short: (§3)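 Primary AML patient cells were exposed to 10 μM compound for 18 h in IMDM, then stained with CD34-APC/CD38-PECy7. Annexin-V–FITC/PI was added and incubated for 15 min at room temperature before flow cytometry. Quadrants were defined as Q1 necrotic, Q2 late apoptotic, Q3 early apoptotic and Q4 viable.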

[13] = Induction of apoptosis in CD34+ leukemia stem/progenitor cells assessed as early apoptotic cells at 10 uM using annexin V/propidium iodide by flow cytometry; assay type: functional, Homo sapiens; in short: as §3
[14] = Induction of apoptosis in CD34+ leukemia stem/progenitor cells assessed as late apoptotic cells at 10 uM using annexin V/propidium iodide by flow cytometry; assay type: functional, Homo sapiens; in short: as §3
[15] = Induction of apoptosis in CD34+ leukemia stem/progenitor cells assessed as necrotic cells at 10 uM using annexin V/propidium iodide by flow cytometry; assay type: functional, Homo sapiens; in short: as §3

SMILES | Activity [1] [%] | Activity [2] [%] | viability at 5 µM [3] [%] | IC50 [4] [µM] | IC50 (HL-60) [µM] | viability at 10 µM [5] [%] | further results
C=C1C(=O)O[C@H]2[C@H]1CCC(C)=C1CC[C@@](C)(OC)[C@@H]12 | 2.1 | 25.5 | 34.1 | 10.2 | 9.9 | 10.8 | 
CCCCC/C=C/C=C/C(=O)N1CCCC1 [SARMENTINE] |  |  |  | > 50 | > 50 |  | 
C/C1=C\CC[C@@]2(C)O[C@@H]2[C@H]2OC(=O)[C@@H](CN=[N+]=[N-])[C@@H]2CC1 | 17.5 | 28.4 | 31.5 | 5.9 | 4.3 | 22.8 | Drug degradation [6]: Active
C/C1=C\CC[C@@]2(C)O[C@@H]2[C@H]2OC(=O)[C@@H](Cn3cc(-c4ccccc4)nn3)[C@@H]2CC1 |  |  |  | > 100 | > 50 |  | Drug degradation [6]: Not Active
C=C1C(=O)O[C@@H]2[C@@H]3[C@@H](CC[C@@]3(C)O)C(=C)CC[C@@H]12 | 22.6 | 53.7 | 61.6 | 9.9 | 9.4 | 30.6 | 
C/C1=C\CC[C@@]2(C)O[C@@H]2[C@H]2OC(=O)[C@@H](Cn3cc(CO)nn3)[C@@H]2CC1 |  |  |  | > 100 | > 50 |  | Drug degradation [6]: Not Active
C=C1C(=O)O[C@@H]2/C=C(\C)CC/C=C(\C)CC[C@@H]12 [COSTUNOLIDE] | 7.5 | 18.8 | 25.8 | 5.8 | 7.7 | 13.4 | 
C/C1=C\CC[C@@]2(C)O[C@@H]2[C@H]2OC(=O)[C@@H](Cn3cc(CCCCO)nn3)[C@@H]2CC1 |  |  |  | > 100 | > 50 |  | Drug degradation [6]: Not Active
C=C1CC[C@H]2C(=C)CC[C@H]3C(=C)C(=O)O[C@@H]3[C@@H]12 [DEHYDROCOSTUSLACTONE] | 3.8 | 2.9 | 6.1 | 3.7 | 5.3 | 6.4 | 
C=C1CC(=O)OC1=O [ITACONIC ANHYDRIDE] |  |  |  | > 50 | > 50 |  | 
C=C1C(=O)O[C@@H]2[C@@H]3[C@@H](CC[C@@]3(C)O)[C@](C)(O)CC[C@@H]12 | 84.8 | 84.9 | 88.5 | 17.9 | 21.9 | 89.9 | 
CC1=C2CC[C@@](C)(O)[C@@H]2[C@H]2OC(=O)[C@@H](C)[C@@H]2CC1 | 74.4 | 83.1 | 85 | > 50 | > 50 | 70.8 | 
C=C1CC[C@H]2C(=C)C(=O)O[C@@H]2[C@]2(O)[C@@H]1CC[C@@H]2C | 44.5 | 67.9 | 70.7 | 6.4 | 4.5 | 49.7 | 
C=C1CC[C@@H]2[C@](C)(CO)[C@H](O)CC[C@@]2(C)[C@@H]1C/C=C1/C(=O)OC[C@H]1O [ANDROGRAPHOLIDE] |  |  |  | 23.3 | 27 |  | 
C/C1=C\CC[C@@]2(C)O[C@@H]2[C@H]2OC(=O)[C@@H](Cn3cc(-c4cccc(N)c4)nn3)[C@@H]2CC1 |  |  |  | > 100 | > 50 |  | Drug degradation [6]: Not Active
CC1=C2CC[C@@](C)(O)[C@@H]2[C@H]2OC(=O)[C@@H](CN=[N+]=[N-])[C@@H]2CC1 | 11.2 | 26.3 | 64.3 | 6.7 | 6.2 | 53.1 | 
C[C@@H]1CC[C@H]2[C@@H](C)C(=O)O[C@@H]3O[C@@]4(C)CC[C@@H]1[C@]32OO4 [ARTEMISININ] |  |  |  | > 50 | > 50 |  | 
C=C1C(=O)O[C@@H]2[C@H]3C(C)=CC[C@@]34O[C@@]4(C)CC[C@@H]12 [ARGLABIN] | 10.7 |  |  |  |  | 20 | fold change (FC) [7]: 1.9; fold change (FC) [8]: 1.8
C=C1CCOC1=O [TULIPALINE A] |  |  |  | 28.8 | 35 |  | 
C=C1C(=O)O[C@@H]2[C@@H]3[C@@H](CC[C@@]3(C)O)[C@](C)(OC)CC[C@@H]12 | 76.3 | 95.8 | 96.5 | 11.2 | 9.4 | 75.2 | 
C=C1C(=O)O[C@@H]2C3O[C@]3(C)CC/C=C(\C)CC[C@@H]12 (some centres undefined) | 4.7 | 13.2 | 18 | 4.1 | 3.7 | 8.3 | Activity (Homo sapiens): Active; Activity [9]: Non-toxic; CFU [10]: 0; CFU [11]: 2; viability at 10 µM [12]: 1.73%; Activity [13]: 60.3%; Activity [14]: 27.8%; Activity [15]: 0.046%; fold change (FC) [7]: 2.6; fold change (FC) [8]: 3.8
C=C1C(=O)O[C@@H]2C=C(CCC(C)=O)[C@@H](C)CC[C@@H]12 | 70.9 | 81.5 | 83.2 | > 50 | > 50 | 72 | 

Reference: ChEMBL document CHEMBL2202986, “Guaianolide sesquiterpene lactones, a source to discover agents that selectively inhibit acute myelogenous leukemia stem and progenitor cells” (J Med Chem, 2012)
